Published values of several laboratories.
Lines come from different studies, so protocols differ.
ALOX5: Polyunsaturated fatty acid 5-lipoxygenase (ALOX5, Homo sapiens, UniProt P09917)
BCKDK: Branched-chain alpha-ketoacid dehydrogenase kinase (BCKDK, Homo sapiens, UniProt O14874)
PTPN7: Tyrosine-protein phosphatase non-receptor type 7 (PTPN7, Homo sapiens, UniProt P35236)
ABCB1: ATP-dependent translocase ABCB1 (ABCB1, Homo sapiens, UniProt P08183)

C=C(C)[C@@H]1CCC(C)=C[C@H]1c1c(O)cc(CCCCC)cc1O — IC50 (ALOX5; enzyme activity, inhibitor): 4.3 µM
O=C(NO)c1ccc(NC(=O)C2(c3ccccc3)CCCC2)c(F)c1 — IC50 (Histone deacetylase 1 (HDAC1, Homo sapiens, UniProt Q13547); enzyme activity, inhibitor): 0.181 µM
CCCc1nc(C(C)(C)O)c(C(=O)O)n1Cc1ccc(-c2ccccc2-c2nnn[nH]2)cc1 — IC50 (BCKDK; enzyme activity, inhibitor): 198 µM
O=C(O)C(=O)CC(=O)c1cccc(N(Cc2ccccc2)Cc2ccccc2)c1 — IC50 (PTPN7; enzyme activity, inhibitor, absorbance; pH 7): 87 µM
O=C(O)c1cc(O)c2c(c1)[C@H]([C@H]1c3cc(C(=O)O)cc(O)c3C(=O)c3c(O[C@@H]4O[C@H](CO)[C@@H](O)[C@H](O)[C@H]4O)cccc31)c1cccc(O[C@@H]3O[C@H](CO)[C@@H](O)[C@H](O)[C@H]3O)c1C2=O — IC50 (PTPN7; enzyme activity, inhibitor, fluorescence): 1 µM
CCN(CC)CCNC(=O)c1c(C)[nH]c(/C=C2\C(=O)Nc3ccc(F)cc32)c1C — IC50 (ABCB1; transporter efflux, inhibitor; LLC-PK1; 1 h): 6.7 µM
Cc1ccc(-c2cc(-c3ccc(-c4ccc(C(=O)O)cc4)[nH]3)nc3c(C(C)C)cccc23)cc1 — IC50 (Retinoic acid receptor gamma (RARG, Homo sapiens, UniProt P13631); reporter gene, antagonist): > 3.3 µM
CCCCCc1cc(O)c(C/C=C(\C)CCC=C(C)C)c(O)c1 — IC50 (ALOX5; enzyme activity, inhibitor): 0.7 µM
CCn1ncc2c1-c1cnc(N)c(c1)O[C@H](C)c1cc(F)ccc1-c1nn(C)nc1C2 — IC50 (Ephrin type-A receptor 6 (EPHA6, Homo sapiens, UniProt Q9UF33); enzyme activity, inhibitor, radiometric): 0.116 µM
C=CC(=O)Nc1cc(Nc2nccc(Nc3cc(Cl)c(F)cc3C(C)(C)O)n2)c(OC)cc1N1CC[C@@H](N(C)C)C1 — IC50 (Cytochrome P450 2A6 (CYP2A6, Homo sapiens, UniProt P11509); enzyme activity, inhibitor; human, liver microsomes): > 30 µM
O=c1cc(-c2ccc(O)c(O)c2)oc2cc(O)cc(O)c12 — IC50 (Histone deacetylase 8 (HDAC8, Homo sapiens, UniProt Q9BY41); enzyme activity, inhibitor): 6.91 µM
CCCCC(=O)N(Cc1ccc(-c2ccccc2-c2nnn[nH]2)cc1)[C@H](C(=O)O)C(C)C — IC50 (BCKDK; enzyme activity, inhibitor): 1.67 µM
CC(C)=CCC[C@@]1(C)C(CC[C@H]2[C@]3(C)CC[C@H](O)C(C)(C)O[C@H]3CC[C@@]2(C)O)=C(C)CC[C@H]1O — IC50 (ABCB1; transporter efflux, inhibitor, fluorescence; KB-V1; 10 min): 20 to 50 µM
CCOCc1nc(O)c(-c2nnc(Cc3ccc(Cl)cn3)o2)c(O)c1-c1c(OC)cccc1OC — IC50 (Mu-type opioid receptor (OPRM1, Homo sapiens, UniProt P35372); ligand displacement, radioligand): > 30 µM
CC/C=C\C/C=C\C/C=C\C/C=C\C/C=C\CCCC(=O)O — IC50 (DNA polymerase (POLA1, Bos taurus, UniProt A0AAA9TD94); enzyme activity, inhibitor): 32.1 µM
CNC(=O)c1cc2c(Oc3ccc(NC(=O)C4(C(=O)Nc5ccc(F)cc5)CC4)cc3)ccnc2cc1OC — IC50 (Tyrosine-protein kinase Srms (SRMS, Homo sapiens, UniProt Q9H3Y6); enzyme activity, inhibitor, radiometric): 0.01 µM
CSCC[C@H](NC(=O)[C@H](Cc1c[nH]c2ccccc12)NC(=O)CNC(=O)[C@H](Cc1ccc(O)cc1)NC(=O)[C@H](C)NC(=O)[C@@H](CCC(=O)O)NC(=O)CN1CCN(CC(=O)O)CCN(CC(=O)O)CCN(CC(=O)O)CC1)C(=O)N[C@@H](CC(=O)O)C(=O)N[C@@H](Cc1cccc2ccccc12)C(N)=O — IC50 (Gastrin/cholecystokinin type B receptor (Rattus norvegicus, UniProt P30553); ligand displacement, radioligand): 0.00192 µM
O=C(Nc1ccccc1C=NNS(=O)(=O)c1ccc2ccccc2c1)c1cc([N+](=O)[O-])cc([N+](=O)[O-])c1 — IC50 (UDP-N-acetylmuramoylalanine--D-glutamate ligase (murD, Escherichia coli K-12, UniProt P14900); enzyme activity, inhibitor, absorbance): 49 µM
